# According to ChEMBL document CHEMBL3580629, “Diterpenoids and Triterpenoids from the Resin of Bursera microphylla and Their Cytotoxic Activity” (J Nat Prod, 2015):
# Tests used:
# Assay type in all cases: functional, cell-based; call rule not given here
# [1] = system: PC-3; assay: Cytotoxic activity against human PC3 cells assessed as reduction in cell viability incubated for 48 hrs by MTT assay
# In short: (§1)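 Cells seeded at 1 × 10^4 per well and left 24 h at 37 °C, 5% CO2 to attach, then given test substances at 200 to 0.05 μM for 48 h. Substances were dissolved in DMSO and diluted in medium (0.06–2.0% DMSO in cultures). MTT (5 mg/mL stock) was added for the final 4 h, and formazan was dissolved in acidic isopropanol. Absorbance was read at 570/650 nm against vehicle (100%). IC50 came from nonlinear regression of log-normalized data, six doses in triplicate, at least three experiments.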
# [2] = system: A549; assay: Cytotoxic activity against human A549 cells assessed as reduction in cell viability incubated for 48 hrs by MTT assay; in short: as §1
# [3] = system: HeLa; assay: Cytotoxic activity against human HeLa cells assessed as reduction in cell viability incubated for 48 hrs by MTT assay; in short: as §1
# [4] = system: RAW264.7; assay: Cytotoxic activity against mouse RAW264.7 cells assessed as reduction in cell viability incubated for 48 hrs by MTT assay; in short: as §1
# [5] = Cytotoxic activity against mouse M12.C3.F6 cells assessed as reduction in cell viability incubated for 48 hrs by MTT assay; in short: as §1
# [6] = Mus musculus, RAW264.7, 48 h, read-out: IC50
SMILES,IC50 ([1]; pc-3),IC50 [2],IC50 [3],IC50 ([4]; raw264.7),IC50 [5],"IC50 [4, 6]","IC50 ([5]; Mus musculus, 48 h, read-out: IC50)","IC50 ([1]; Homo sapiens, PC-3, 48 h, read-out: IC50)"
CC(=O)O[C@@]1(C(C)C)C/C=C(\C)CC[C@@H]2O[C@@]2(C)CC/C=C(\C)CC1 (relative stereo),Not Active,Not Active,Not Active,Not Active,Not Active,,,
CC(=O)OC[C@H](Cc1ccc2c(c1)OCO2)[C@H](COC(C)=O)Cc1ccc2c(c1)OCO2,,,,,,9800 nM,,
COc1cc(C[C@@H](COC(C)=O)[C@H](COC(C)=O)Cc2ccc3c(c2)OCO3)cc(OC)c1OC,,,,,,200 nM,2500 nM,
CC(C)=CCC/C(C)=C/C/C=C(\C)[C@H]1CCC2[C@@]3(C)CC[C@H](O)C(C)(C)C3CC[C@]21C (stereo partly specified),Not Active,Not Active,Not Active,Not Active,Not Active,,,
COc1cc(C[C@@H]2COC[C@H]2Cc2ccc3c(c2)OCO3)cc(OC)c1OC,,,,,,400 nM,,
COc1cccc2c1C(=O)c1c(O)c3c(c(O)c1C2=O)C[C@@](O)(C(=O)CO)C[C@@H]3O[C@H]1C[C@H](N)[C@H](O)[C@H](C)O1 [DOXORUBICIN],,,,,,630 nM,,3.18 µM
CC(C)=CCC/C(C)=C/C/C=C(\C)[C@H]1CCC2[C@@]3(C)CCC(=O)C(C)(C)C3CC[C@]21C (stereo partly specified),Not Active,Not Active,Not Active,Not Active,Not Active,,,
